What all share (format): cell-based
Data set [1] has as its system Raji. Kind of data set: Inhibition of 12-O-tetradecanoylphorbol-13-acetate-induced EBV-early antigen activation in human Raji cells assessed as EA activation at 3.2 nmol relative to 12-O-tetradecanoylphorbol-13-acetate. Set-up: scale not given: the % may be the effect or the level left. Particulars: human gammaherpesvirus 4. The gist of the method:
(§1)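 Raji cells induced with TPA (32 pmol = 20 ng/mL) plus compound at 10, 100, 500 or 1000 mol ratio/TPA (0.32, 3.2, 16, 32 nmol). EBV early antigen activation expressed as % of the TPA-only positive control (100%), given with S.D. Results count only where Raji viability stays at or above 60% at 2 days.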

Data set [2] has as its system Raji. Briefly: Inhibition of 12-O-tetradecanoylphorbol-13-acetate-induced EBV-early antigen activation in human Raji cells assessed as EA activation at 0.32 nmol relative to 12-O-tetradecanoylphorbol-13-acetate. Set-up: scale not given: the % may be the effect or the level left. Particulars: human gammaherpesvirus 4. The gist of the method:
as §1

Data set [3] is described as follows: Cytotoxicity against human Raji cells assessed as cell viability at 32 nmol by trypan blue assay. Conditions: read-out: Activity. The method in brief: (§2)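 Raji cells treated with compound together with TPA (32 pmol, 20 ng/mL) at mole ratios to TPA of 10, 100, 500 or 1000 (0.32, 3.2, 16, 32 nmol). Viability determined by trypan blue staining 2 days after treatment. At least 60% viability is needed for the EBV-EA result to be valid.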

The nature of data set [4]: Cytotoxicity against human Raji cells assessed as cell viability at 16 nmol by trypan blue assay. Particulars: read-out: Activity. The method in brief: as §2
In data set [5] the test system is Raji. Briefly: Inhibition of 12-O-tetradecanoylphorbol-13-acetate-induced EBV-early antigen activation in human Raji cells assessed as EA activation at 16 nmol relative to 12-O-tetradecanoylphorbol-13-acetate. Details: scale not given: the % may be the effect or the level left. Particulars: human gammaherpesvirus 4. The method in brief: as §1
Data set [6] has as its system Raji. Kind of data set: Inhibition of 12-O-tetradecanoylphorbol-13-acetate-induced EBV-early antigen activation in human Raji cells assessed as EA activation at 32 nmol relative to 12-O-tetradecanoylphorbol-13-acetate. Details: scale not given: the % may be the effect or the level left. Conditions: human gammaherpesvirus 4. The gist of the method: as §1
The nature of data set [7]: Cytotoxicity against human Raji cells assessed as cell viability at 3.2 nmol by trypan blue assay. Particulars: read-out: Activity. The method in brief:
as §2

A short description of data set [8]: Cytotoxicity against human Raji cells assessed as cell viability at 0.32 nmol by trypan blue assay. Particulars: read-out: Activity. The gist of the method:
as §2

For the compound `COC(=O)c1ccc2[nH]c3ccccc3c2c1`, the Activity in the data set on Raji [1] was determined as 81.4%; in the data set on Raji [2] it was 100%; in the data set on Raji [5] it was 46.3%; with Raji [6], 21.7%. In addition, the viability at 32 nmol in data set [3] came out at 60%. In addition, the viability at 16 nmol in data set [4] is greater than 80%. For the same compound, in data set [7], the viability at 3.2 nmol was greater than 80%. In data set [8], the viability at 0.32 nmol is greater than 80%.

On to `C=C(C)C1Cc2c(cc(O)c3[nH]c4ccccc4c23)C(=O)O1` (configuration not stated) [CLAUSAMINE A], for which the Activity is 73.7% in the data set on Raji [1], 95.5% with Raji [2], 28.3% in the data set with Raji [5] and 15.4% in the data set on Raji [6]. For the same compound, the viability at 32 nmol in data set [3] stood at 60%. For the same compound, in data set [4], the viability at 16 nmol was found to be 70%. Further, in data set [7], the viability at 3.2 nmol was greater than 80%. In addition, the viability at 0.32 nmol in data set [8] was greater than 80%.

Consider `C=C(C)C1Cc2c(cc(OC)c3[nH]c4ccccc4c23)C(=O)O1` (configuration not stated) [CLAUSAMINE B], for which the Activity in the data set on Raji [1] was determined as 78.2%; in the data set with Raji [2] it was 100%; in the data set on Raji [5], 39.2%; in the data set with Raji [6] it was 18.3%. Moreover, in data set [3], the viability at 32 nmol stood at 60%. Further, in data set [4], the viability at 16 nmol amounted to 70%. The viability at 3.2 nmol in data set [7] is greater than 80%. Further, the viability at 0.32 nmol in data set [8] is greater than 80%.

Consider `COc1cc2c(c3c1[nH]c1ccccc13)CC(C(C)(C)O)OC2=O` (configuration not stated) [CLAUSAMINE C], for which the Activity in the data set with Raji [1] is 72%; in the data set with Raji [2] it was 92.3%; in the data set on Raji [5] it was 27.2%; in the data set on Raji [6], 12.4%. Moreover, the viability at 32 nmol in data set [3] came to 60%. Also, in data set [4], the viability at 16 nmol is 70%. Besides, the viability at 3.2 nmol in data set [7] was greater than 80%. Further, in data set [8], the viability at 0.32 nmol was greater than 80%.

`COC(=O)c1cc(OC)c2[nH]c3ccccc3c2c1CC=C(C)C` [CLAUSAMINE]: the Activity is 66% with Raji [1], 92.3% with Raji [2], 34.2% with Raji [5] and 18.2% in the data set with Raji [6]. Also, the viability at 32 nmol in data set [3] stood at 60%. Besides, in data set [4], the viability at 16 nmol is 70%. The viability at 3.2 nmol in data set [7] was greater than 80%. Also, in data set [8], the viability at 0.32 nmol was greater than 80%.

With `COC(=O)c1cc(O)c2[nH]c3ccccc3c2c1` [CLAUSINE E], the Activity is 74.6% with Raji [1], 100% with Raji [2], 42.4% in the data set on Raji [5] and 27.4% with Raji [6]. The viability at 32 nmol in data set [3] is 60%. The viability at 16 nmol in data set [4] was greater than 80%. For the same compound, the viability at 3.2 nmol in data set [7] was greater than 80%. Further, in data set [8], the viability at 0.32 nmol was greater than 80%.

In the case of `COC(=O)c1cc(O)c2[nH]c3ccccc3c2c1CC=C(C)C` [CLAUSINE F], the Activity in the data set with Raji [1] amounted to 69.8%; with Raji [2], 94.6%; with Raji [5], 37.5%; in the data set with Raji [6], 20.2%. Further, the viability at 32 nmol in data set [3] was 60%. Moreover, in data set [4], the viability at 16 nmol was greater than 80%. Also, the viability at 3.2 nmol in data set [7] is greater than 80%. Further, the viability at 0.32 nmol in data set [8] was greater than 80%.

For the compound `COc1cc(C=O)c(CC=C(C)C)c2c1[nH]c1ccccc12` [EKEBERGININE], the Activity came out at 63.5% in the data set on Raji [1], 90.3% in the data set with Raji [2], 22.4% in the data set on Raji [5] and 10.5% in the data set with Raji [6]. Moreover, the viability at 32 nmol in data set [3] came to 60%. The viability at 16 nmol in data set [4] was greater than 80%. In data set [7], the viability at 3.2 nmol was greater than 80%. Besides, in data set [8], the viability at 0.32 nmol is greater than 80%.

As for `O=Cc1cc(O)c2[nH]c3ccccc3c2c1` [O-DEMETHYLMURRAYANINE], the Activity amounted to 69.4% with Raji [1], 100% in the data set on Raji [2], 40.3% in the data set with Raji [5] and 25.2% in the data set on Raji [6]. Moreover, the viability at 32 nmol in data set [3] stood at 60%. Further, the viability at 16 nmol in data set [4] was greater than 80%. Further, in data set [7], the viability at 3.2 nmol is greater than 80%. The viability at 0.32 nmol in data set [8] was greater than 80%.

These data come from ChEMBL document CHEMBL1155664, “New carbazole alkaloids from Clausena anisata with antitumor promoting activity” (J Nat Prod, 2000).
